Experimental findings from ChEMBL document CHEMBL1155449, “Peptide HIV-1 integrase inhibitors from HIV-1 gene products” (J Med Chem, 2010) are described below.

Structures are written as SMILES. Active and inactive are the calls of the source. No cut-off for these calls is given here. Where a SMILES comes first, the peptide text is derived from it.

The test system of one data set is MT4. Nature of the data set: Cytotoxicity against human MT4 cells assessed as firefly luciferase activity at 1 to 100 uM after 6 to 7 days by chemiluminescence assay. Type of data set: cell-based. The following applies: mt4, 100 µM. A digest of the protocol: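 1×10^3 MT-4 Luc cells constitutively expressing luciferase were exposed to varying peptide concentrations in the HIV-1 HXB2 (ca. 0.2-10 ng p24) infection format. Cells lysed after 6-7 d and luciferase measured by chemiluminescence. Cytotoxicity is read as loss of luciferase signal.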

The subject of data set [1] is Human immunodeficiency virus 1. Nature of the data set: Antiviral activity against HIV1 HXB2 infected in human MT4 cells assessed as firefly luciferase activity at 20 uM after 6 to 7 days by chemiluminescence assay. Type of data set: functional, organism-based. The gist of the method:
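MT-4 Luc cells (constitutively high luciferase; HIV-1-induced cell death lowers signal), 1×10^3 cells per well, infected with HIV-1 HXB2 (ca. 0.2-10 ng p24) with varying peptide concentrations present. Lysed 6-7 d post-infection; luciferase read by chemiluminescence. Protection from HIV-1-induced death keeps signal high, and a fall in signal also serves as the cytotoxicity read-out.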

For data set [2], the target named is T1, Human immunodeficiency virus type 1 integrase (Human immunodeficiency virus 1, UniProt Q7ZJM1). Nature of the data set: Inhibition of HIV1 integrase 3'-end processing activity after 1 hr by densitometric analysis.
Data set [3] concerns the target Human immunodeficiency virus type 1 reverse transcriptase (Human immunodeficiency virus 1, UniProt Q72547). Nature of the data set: Inhibition of HIV1 reverse transcriptase-associated ribonuclease H activity by fluorescence assay.
Data set [4] addresses T1, Human immunodeficiency virus type 1 integrase. Nature of the data set: Inhibition of HIV1 integrase strand transfer activity after 1 hr by densitometric analysis.
The subject of data set [5] is Human immunodeficiency virus 1. Nature of the data set: Antiviral activity against HIV1 JRCSF infected in CD4/CCR5-expressing human NP2 cells assessed as inhibition of viral p24 antigen production measured on day 4 post viral infection by ELISA. Type of data set: functional, organism-based. To be noted: JRCSF ISOLATE. A digest of the protocol: (§1)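 1×10^5 NP2-CD4-CCR5 cells incubated 30 min at room temperature with HIV-1 JR-CSF supernatant (ca. 0.2-50 ng p24), washed and cultured with varying peptide concentrations. Supernatant p24 measured by ELISA on day 4 post-infection.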

A short description of data set [6]: Selectivity index, ratio of cytotoxicity against human MT4 cells to antiviral activity against HIV1 JRCSF infected in CD4/CCR5-expressing human NP2 cells. The following applies: read-out: Selectivity Index. Format: toxicity, cell-based.
The test system of data set [7] is Human immunodeficiency virus 1. Nature of the data set: Antiviral activity against HIV1 JRCSF infected in CD4/CCR5-expressing human NP2 cells assessed as inhibition of viral p24 antigen production at 0.8 uM measured on day 4 post viral infection by ELISA. Type of data set: functional. To be noted: Human immunodeficiency virus 1, JRCSF ISOLATE, NP2, 96 h. A digest of the protocol:
as §1

In data set [8] the test system is Human immunodeficiency virus 1. Nature of the data set: Antiviral activity against HIV1 HXB2 infected in CD4/CXCR4-expressing human NP2 cells assessed as host cellular enzyme catalyzed end-joined viral genome production at 0.5 uM measured on day 2 post viral infection by quantitative RT-PCR analysis relative to control. Format: functional. A digest of the protocol:
(§2)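 NP2-CD4-CXCR4 cells infected with HIV-1 HXB2 with or without 0.5 μM peptide (DMSO control). Genomic DNA extracted day 2 post-infection. Viral DNA quantified by real-time PCR for strong-stop DNA, late reverse-transcription products, Alu-LTR (integrated) and 2-LTR (end-joined) products. Each is expressed as % of the DMSO-treated control.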

Data set [9] relates to Human immunodeficiency virus 1. Nature of the data set: Antiviral activity against HIV1 HXB2 infected in CD4/CXCR4-expressing human NP2 cells assessed as total genome of infected virus at 0.5 uM measured on day 2 post viral infection by quantitative RT-PCR analysis relative to control. Type of data set: functional. A digest of the protocol: as §2
In data set [10] the test system is Human immunodeficiency virus 1. Nature of the data set: Antiviral activity against HIV1 HXB2 infected in human MT4 cells assessed as inhibition of viral p24 antigen production at 0.5 uM measured on day 4 post viral infection by ELISA. Type of data set: functional, organism-based. The gist of the method:
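1×10^5 MT-4 cells incubated 30 min at room temperature with HIV-1 HXB2 supernatant (ca. 0.2-50 ng p24), washed and cultured with 0.5 μM peptide or without. Supernatants collected at several time points for p24 ELISA, with cells passaged as needed.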

In data set [11] the test system is Human immunodeficiency virus 1. Nature of the data set: Antiviral activity against HIV1 HXB2 infected in CD4/CXCR4-expressing human NP2 cells assessed as generation of viral DNA at late stage of reverse transcription at 0.5 uM measured on day 2 post viral infection by quantitative RT-PCR analysis relative to control. Type of data set: functional. The gist of the method: as §2

Data set [12] deals with Human immunodeficiency virus type 1 integrase (Human immunodeficiency virus 1) (UniProt Q7ZJM1). Nature of the data set: Inhibition of HIV1 HXB2 integrase-mediated integrate viral genome production in CD4/CXCR4-expressing human NP2 cells assessed as production of integrate viral genome at 0.5 uM measured on day 2 post viral infection by quantitative RT-PCR analysis. Also on record: scale not given: the % may be the effect or the level left. Format: cell-based. The gist of the method:
as §2

T1 sequence (Q7ZJM1 whole entry): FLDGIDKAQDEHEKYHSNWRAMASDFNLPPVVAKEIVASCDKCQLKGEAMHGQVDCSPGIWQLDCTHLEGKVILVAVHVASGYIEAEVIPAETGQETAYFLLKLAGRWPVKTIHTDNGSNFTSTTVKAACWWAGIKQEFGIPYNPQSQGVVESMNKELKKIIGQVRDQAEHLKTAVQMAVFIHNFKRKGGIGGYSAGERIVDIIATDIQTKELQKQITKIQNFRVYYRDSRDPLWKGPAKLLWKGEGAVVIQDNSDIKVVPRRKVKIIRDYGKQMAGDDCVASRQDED
Sequence of Human immunodeficiency virus type 1 integrase (Human immunodeficiency virus 1) (Q7ZJM1 as listed by the source): as the sequence (Q7ZJM1 whole entry) above

For the compound `CC[C@H](C)[C@H](NC(C)=O)C(=O)N[C@@H](Cc1cnc[nH]1)C(=O)N[C@@H](Cc1ccccc1)C(=O)N[C@@H](CCCNC(=N)N)C(=O)N[C@H](C(=O)NCC(=O)N[C@@H](CCCNC(=N)N)C(=O)N[C@@H](CCCNC(=N)N)C(=O)N[C@@H](CCCNC(=N)N)C(=O)N[C@@H](CCCNC(=N)N)C(=O)N[C@@H](CCCNC(=N)N)C(=O)N[C@@H](CCCNC(=N)N)C(=O)N[C@@H](CCCNC(=N)N)C(=O)N[C@@H](CCCNC(=N)N)C(N)=O)[C@@H](C)CC` (Ac-IHFRIGRRRRRRRR-NH2), in the data set with MT4, the Activity entry is reported as “Non-toxic”. The outcome in data set [1] was inactive.
As for `CC[C@H](C)[C@H](NC(=O)[C@H](C)NC(=O)[C@H](CCC(=O)O)NC(C)=O)C(=O)N[C@H](C(=O)N[C@@H](CCCNC(=N)N)C(=O)N[C@H](C(=O)N[C@@H](CC(C)C)C(=O)N[C@@H](CCC(N)=O)C(=O)N[C@@H](CCC(N)=O)C(=O)N[C@@H](CC(C)C)C(=O)N[C@@H](CC(C)C)C(=O)N[C@@H](Cc1ccccc1)C(=O)N[C@H](C(=O)N[C@@H](Cc1cnc[nH]1)C(=O)N[C@@H](Cc1ccccc1)C(=O)N[C@@H](CCCNC(=N)N)C(=O)N[C@H](C(=O)NCC(=O)N[C@@H](CCCNC(=N)N)C(=O)N[C@@H](CCCNC(=N)N)C(=O)N[C@@H](CCCNC(=N)N)C(=O)N[C@@H](CCCNC(=N)N)C(=O)N[C@@H](CCCNC(=N)N)C(=O)N[C@@H](CCCNC(=N)N)C(=O)N[C@@H](CCCNC(=N)N)C(=O)N[C@@H](CCCNC(=N)N)C(N)=O)[C@@H](C)CC)[C@@H](C)CC)[C@@H](C)CC)[C@@H](C)CC`, the values for the IC50 in [2], in [3] and in data set [4] were 6 nM, above 500 nM and 5 nM, respectively. Besides, the Activity entry in the data set on MT4 is “Non-toxic”. The outcome in data set [1] was Active.
Take `CC(=O)N[C@@H](CC(C)C)C(=O)N[C@@H](CCC(N)=O)C(=O)N[C@@H](CCC(N)=O)C(=O)N[C@@H](CC(C)C)C(=O)N[C@@H](CC(C)C)C(=O)N[C@@H](Cc1ccccc1)C(=O)N[C@@H](CCCNC(=N)N)C(=O)N[C@@H](CCCNC(=N)N)C(=O)N[C@@H](CCCNC(=N)N)C(=O)N[C@@H](CCCNC(=N)N)C(=O)N[C@@H](CCCNC(=N)N)C(=O)N[C@@H](CCCNC(=N)N)C(=O)N[C@@H](CCCNC(=N)N)C(=O)N[C@@H](CCCNC(=N)N)C(N)=O` (Ac-LQQLLFRRRRRRRR-NH2): the Activity result with MT4 was “Non-toxic”.
For the compound `CC[C@H](C)[C@H](NC(=O)[C@H](CCCNC(=N)N)NC(=O)[C@H](Cc1ccccc1)NC(=O)[C@H](Cc1cnc[nH]1)NC(=O)[C@@H](NC(=O)[C@H](Cc1ccccc1)NC(=O)[C@H](CC(C)C)NC(=O)[C@H](CC(C)C)NC(=O)[C@H](CCC(N)=O)NC(=O)[C@H](CCC(N)=O)NC(=O)[C@H](CC(C)C)NC(C)=O)[C@@H](C)CC)C(=O)NCC(=O)N[C@@H](CCCNC(=N)N)C(=O)N[C@@H](CCCNC(=N)N)C(=O)N[C@@H](CCCNC(=N)N)C(=O)N[C@@H](CCCNC(=N)N)C(=O)N[C@@H](CCCNC(=N)N)C(=O)N[C@@H](CCCNC(=N)N)C(=O)N[C@@H](CCCNC(=N)N)C(=O)N[C@@H](CCCNC(=N)N)C(N)=O`, in [5], the inhibition result is “Dose-dependent effect”. Moreover, in data set [6], the selectivity ratio is 10. In data set [7], the inhibition at 0.8 µM stood at 50%. Further, the Activity in [8] was 779.8%; with MT4, “Non-toxic”; in data set [9] it was 139.7%; in data set [11], 84.4%; in data set [12], 15.8%. In addition, the IC50 is 8 nM in data set [2], above 500 nM in [3] and 4 nM in data set [4]. The inhibition result in data set [10] was “Active”.
